The text below walks through data of ChEMBL document CHEMBL1143811, “Bis-acridines as lead antiparasitic agents: structure-activity analysis of a discrete compound library in vitro” (Antimicrob Agents Chemother, 2007).

Data set [1] concerns Schistosoma mansoni. Briefly: Antimicrobial activity against Schistosoma mansoni assessed as worm vitality at 6 uM after 4 hrs. The class given is functional, organism-based. In short, it runs like this:
(§1)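 20-day-old worms were obtained by perfusion of BALB/c mice infected with 200 cercariae. About 20 worms/well were kept in Basch 169 with 10% bovine calf serum, preincubated 24 h at 37°C in 5% CO2, then exposed to 1, 3 or 6 µM. Vitality (feeding, flexing, gut peristalsis; death = nonmotile, shrunken, dark) was scored at 4 and 18 h in two experiments.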

For a further data set, the system named is MRC5. Briefly: Toxicity against human MRC5 cells at 3.13 uM. The class given is cell-based. Particulars: mrc5, 3.13 µM.
Data set [2] in a line: Selectivity index, ratio of MIC for HL60 cells to MIC for Trypanosoma brucei brucei clone 427-221a. The format is functional, HL-60. The procedure, abridged:
(§2)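 Bloodstream-form T. b. brucei in Baltz medium (~10^4/ml) and HL-60 cells in RPMI 1640 (~10^5/ml), both with 16.7% FBS, were exposed 48 h at 37°C in 5% CO2 to compound up to 10 µM in 1% final DMSO. Live cells were hemocytometer-counted, by motility (trypanosomes) or trypan blue exclusion (HL-60). EC50 was taken by regression versus DMSO cultures from three experiments. MIC was the lowest fully lethal concentration, judged microscopically.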

For the next data set, the system named is Leishmania donovani. Briefly: Antileishmanial activity against Leishmania donovani MHOM/SD/00/1S-2D promastigotes assessed as parasite death at 10 uM after 72 hrs. The class given is functional. The procedure, abridged:
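Promastigotes seeded at 1.5 x 10^5 cells/ml in medium 199 with 10% heat-inactivated FBS. Compound added at a final 10 µM, in triplicate, in sealed flasks at 27°C for up to 7 days. Aliquots taken daily and viability read by CellTiter-Glo luminescence. Result given as percent reduction in viability relative to DMSO-treated cultures. Controls were K11777 or amphotericin B at 10 µM.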

In data set [3] the test system is Schistosoma mansoni. Put plainly: Antimicrobial activity against Schistosoma mansoni assessed as worm vitality at 3 uM after 4 hrs. The class given is functional, organism-based. The procedure, abridged:
as §1

Data set [4] relates to Leishmania major. Put plainly: Antileishmanial activity against Leishmania major MHOM/IL/81/FE/BNI amastigotes after 48 hrs at 1 uM. The format is functional, organism-based. In short, it runs like this:
(§3)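 Peritoneal macrophages from BALB/c mice (6-8 wk) adhered 2 h at 37°C, infected 24 h with stationary-phase L. major promastigotes at 10:1 parasite:macrophage, washed, then exposed 48 h to compound at 0.0001 to 10 µM. Intracellular amastigotes stained with acridine orange/ethidium bromide and counted by fluorescence microscopy; percent amastigotes cleared versus DMSO-treated cultures; three repeats.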

In data set [5] the test system is Trypanosoma brucei brucei. Briefly: Antimicrobial activity against Trypanosoma brucei brucei clone 427-221a at 1.56 uM. The format is functional.
The nature of data set [6]: Cytotoxicity against BALB/c mouse peritoneal macrophages at 1 uM after 48 hrs hrs. The format is cell-based. The conditions noted are these: macrophage.
For data set [7], the system named is Plasmodium falciparum. Put plainly: Antimalarial activity against chloroquine-resistant Plasmodium falciparum FcB1R after 72 hrs. The format is functional, organism-based.
Data set [8] is described as follows: Selectivity index, ratio of EC50 for HL60 cells to EC50 for Trypanosoma brucei brucei clone 427-221a. The format is functional, HL-60. In short, it runs like this:
as §2

The test system of data set [9] is Trichomonas vaginalis. Put plainly: Antimicrobial activity against Trichomonas vaginalis G3 assessed as parasite death at 10 uM after 24 hrs. The class given is functional. The procedure, abridged: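 G3 strain grown in Diamond's medium at 37°C. Assay culture set up as 0.5 ml dense culture diluted into 5.0 ml complete medium. Compound at a final 10 µM for 24 h at 37°C. Motile cells counted by hemocytometer. Result is percent dead parasites relative to DMSO-treated cultures, from five separate experiments. Controls were untreated, DMSO and metronidazole.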

For data set [10], the system named is Trypanosoma brucei brucei. Put plainly: Antimicrobial activity against Trypanosoma brucei brucei clone 427-221a after 48 hrs. The class given is functional, organism-based. The procedure, abridged:
as §2

Data set [11] in a line: (§4) Cytotoxicity against human HL60 cells. Particulars: human, HL-60 cells; read-out: MIC. The class given is cell-based, HL-60. The procedure, abridged: as §2
Another data set deals with HL-60. The data set is described as §4. The class given is cell-based. Particulars: Homo sapiens, HL-60. The procedure, abridged: as §2
Data set [12] deals with Plasmodium falciparum. Put plainly: Antimicrobial activity against chloroquine-sensitive Plasmodium falciparum 3D7 after 72 hrs. The format is functional, organism-based. Particulars: 3D7, 72 h.
Data set [13] concerns Plasmodium falciparum. Put plainly: Antimicrobial activity against chloroquine-resistant Plasmodium falciparum W2 after 72 hrs. The class given is functional, organism-based. Particulars: W2, 72 h.
The next data set deals with Entamoeba histolytica. Briefly: Antimicrobial activity against Entamoeba histolytica HM1 IMSS trophozoites after 48 hrs. The class given is functional, organism-based. The conditions noted are these: 60 h, in the assay text read “60 hrs” for “48 hrs”. The procedure, abridged: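 Trophozoites were grown axenically in TYI-S-33 with 10% bovine adult serum and seeded at ~10^4 cells/well. Compound (range up to 10 µM) was added to 48-h log-phase cultures, then incubated 60 h at 37°C under anaerobic conditions. Viability was read by CellTiter-Glo luminescence. EC50 came from quadruplicate wells in two independent experiments.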

Data set [14] is described as follows: Cytotoxicity against BALB/c mouse peritoneal macrophages at 10 uM after 48 hrs hrs. The format is cell-based. Particulars: macrophage.
The subject of data set [15] is Trichomonas vaginalis. Briefly: Antimicrobial activity against Trichomonas vaginalis G3 assessed as parasite death at 1 uM after 24 hrs. The class given is functional.
The subject of data set [16] is Leishmania major. Put plainly: Antileishmanial activity against Leishmania major MHOM/IL/81/FE/BNI amastigotes after 48 hrs. The format is functional, organism-based. The procedure, abridged: as §3
A further data set deals with J774. Put plainly: Cytotoxicity against mouse J774 cells. The format is cell-based.

Converted amounts (≈) assume the structure as drawn. The source made the active and inactive calls. The rule behind the calls is not given here.

As for `COc1ccc2nc3cc(Cl)ccc3c(NCCCNCCCNc3c4ccc(Cl)cc4nc4ccc(OC)cc34)c2c1`, the result in the data set on Schistosoma mansoni [1] and in the data set on Schistosoma mansoni [3] was Active. The Activity with MRC5 is recorded as 100%; in the data set with Leishmania donovani it was 95%; in [5], 100%; in data set [6] it was “Toxic”; in the data set with Trichomonas vaginalis [9] it was 23%; in data set [14] it was “Toxic”. The Ratio in data set [2] is 10. For the same compound, in the data set on Leishmania major [4], the result was inactive. Further, the EC50 was 55 nM with Plasmodium falciparum [7]; 1.1 nM in data set [10]; 244 nM in the data set on HL-60; 127 nM in the data set on Plasmodium falciparum [12]; 180 nM in the data set on Plasmodium falciparum [13]; 5000 nM in the data set with Entamoeba histolytica. Besides, in data set [8], the “Ratio EC50” value came out at 214. In [10], this compound registered an MIC of 1 µM (≈ 0.615 µg/mL). The MCC in [11] amounted to 10 µM.

`COc1ccc2nc3cc(Cl)ccc3c(NCCNCCCNCCNc3c4ccc(Cl)cc4nc4ccc(OC)cc34)c2c1`: the outcome with Schistosoma mansoni [1] and in the data set with Schistosoma mansoni [3] was Active. Further, the Ratio in [2] worked out at 1. The Activity with Leishmania donovani was 99%; in data set [6], “Toxic”; with Trichomonas vaginalis [9], 75%; in data set [14], “Toxic”. Besides, the outcome with Leishmania major [4] was inactive. In data set [8], the “Ratio EC50” value came out at 91. Moreover, the EC50 amounted to 1.3 nM in [10]; 120 nM with HL-60; 105 nM in the data set with Plasmodium falciparum [12]; 136 nM in the data set with Plasmodium falciparum [13]; 5000 nM in the data set on Entamoeba histolytica. In data set [10], inhibition of growth (MIC) required 1 µM (≈ 0.644 µg/mL). For the same compound, the MCC in data set [11] is 1 µM.

In the case of `Cc1ncc([N+](=O)[O-])n1CCO` [METRONIDAZOLE], the Activity with Trichomonas vaginalis [15] amounted to 100%. For the same compound, in the data set with Entamoeba histolytica, the EC50 is 2000 nM.

For the compound `COc1ccc2nc3cc(Cl)ccc3c(NCCCCNCCCNc3c4ccc(Cl)cc4nc4ccc(OC)cc34)c2c1`, the result in the data set on Schistosoma mansoni [1] and with Schistosoma mansoni [3] was Active. Moreover, the Activity in the data set with MRC5 is given as 100%; with Leishmania donovani, 96%; in data set [5] it was 100%; with Trichomonas vaginalis [9] it was 3%; in data set [14] it was “Toxic”; with J774 it was “Toxic”. Moreover, in [2], the Ratio is on record as 10. The EC50 is 800 nM in the data set on Leishmania major [16]; 61 nM in the data set on Plasmodium falciparum [7]; 0.7 nM in data set [10]; 144 nM in the data set on HL-60; 62 nM with Plasmodium falciparum [12]; 135 nM with Plasmodium falciparum [13]. Further, the EC50 in the data set with Entamoeba histolytica was found to be 5000 nM. Further, the “Ratio EC50” value in data set [8] came to 209. Moreover, in [10], the MIC came out at 1 µM (≈ 0.629 µg/mL). The MCC in data set [11] was 10 µM.
